This note sets out measurements from publication PMC12433486 (Redox Biology, 2025).

SMILES strings stand for the structures. Values after ≈ are worked out from the molar mass of the structure shown. Positions of bridges follow the written chain, without caps; N, C: chain ends. Non-standard residues stand in square brackets, D forms with d. Residues, ends and D or L forms follow the SMILES beside them. *: point of attachment. Heptanoyl(6-Me) = CC(C)CCCCC(=O)*; Dab = NCC[C@H](N)C(=O)O

One experiment relates to CRPA (Clinical). Nature of the experiment: MIC, broth microdilution. It is filed as cell-based, Pseudomonas aeruginosa. The conditions noted are these: 24 h; for MIC: Pseudomonas aeruginosa, read-out: MIC, CRPA (Clinical); for MIC, CRPA (Clinical): gold complexes and antibiotics. In a few lines: (§1)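 Broth microdilution per CLSI guidelines in 96-well plates with test compound, incubated at 37 °C for 24 h. Growth was read on a microplate reader.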

The subject of another experiment is CRKP (Clinical). Put plainly: MIC, broth microdilution. It is filed as cell-based, Klebsiella pneumonia. The conditions noted are these: 24 h; for MIC: Klebsiella pneumoniae, read-out: MIC, CRKP (Clinical); for MIC, CRKP (Clinical): gold complexes and antibiotics. In a few lines: as §1
A general note: Broth dilution looks for growth in wells or tubes with falling amounts of substance.

The subject of experiment [1] is CRKP. Put plainly: MIC, broth microdilution. It is filed as cell-based, Klebsiella pneumonia. The conditions noted are these: 24 h; for MIC: Klebsiella pneumoniae, read-out: MIC, CRKP; for MIC, CRKP: gold complexes and antibiotics. In a few lines: as §1
The next experiment concerns CRPA. Put plainly: MIC, broth microdilution. The conditions noted are these: 24 h; for MIC: Pseudomonas aeruginosa, read-out: MIC, CRPA; for MIC, CRPA: gold complexes and antibiotics. It is filed as cell-based, Pseudomonas aeruginosa. An outline of the steps: as §1
In a further experiment the test system is CRAB (Clinical). Nature of the experiment: MIC, broth microdilution. The format is cell-based. The conditions noted are these: 24 h; for MIC: read-out: MIC, CRAB (Clinical); for MIC, CRAB (Clinical): gold complexes and antibiotics. In a few lines: as §1
Another experiment relates to CREC (Clinical). Put plainly: MIC, broth microdilution. The format is cell-based, Escherichia coli. The conditions noted are these: 24 h; for MIC: Escherichia coli, read-out: MIC, CREC (Clinical); for MIC, CREC (Clinical): gold complexes and antibiotics. In a few lines:
as §1

The subject of the next experiment is CREC. Put plainly: MIC, broth microdilution. It is filed as cell-based, Escherichia coli. The conditions noted are these: 24 h; for MIC: Escherichia coli, read-out: MIC, CREC; for MIC, CREC: gold complexes and antibiotics. An outline of the steps:
as §1

For experiment [2], the system named is CRKP. Put plainly: Murine peritonitis infection model. The format is in vivo, BALB/c mice. The conditions noted are these: six mice per group, treated 1 h after i.p. CRKP. In a few lines:
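Female BALB/c mice (18–20 g) randomized, six per group, and given 200 μL CRKP suspension i.p. Treatment began 1 h after infection: saline/PBS control, comparator antibiotic or test compound. Survival recorded over 48 h.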

The test system of experiment [3] is CRKP. Put plainly: Checkerboard microdilution assay. The format is cell-based, Klebsiella pneumonia. The conditions noted are these: for MIC of antibiotic: antibiotic alone; for FIC index (Au10): antibiotic in combination with Au10, CRKP; for FIC index (Au17): antibiotic in combination with Au17, CRKP; for FIC index (Auranofin): antibiotic in combination with auranofin. In a few lines: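 Checkerboard: overnight cultures diluted 1000-fold, regrown to mid-log phase (OD600 0.6), diluted per CLSI and seeded in 96-well plates. Varying concentrations of gold test compound combined with varying antibiotic concentrations. Incubated 37 °C for 24 h, growth read at OD600. FICI calculated by a previously described method.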

A further experiment deals with VISA. Put plainly: MIC, broth microdilution. It is filed as cell-based, Staphylococcus aureus. The conditions noted are these: gold complexes and antibiotics, 24 h. An outline of the steps:
as §1

In the next experiment the test system is DNA from CRKP. Nature of the experiment: DNA degradation assay. The conditions noted are these: purified CRKP DNA, 30 min. The arrangement: species or system Klebsiella pneumonia. In a few lines: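 Genomic DNA extracted from CRKP with a kit and checked by micro-spectrophotometry and agarose gel. DNA mixed with varying concentrations of test compound on ice for 30 min, also with 10 mM H2O2 for 30 min. DNA (30 ng/μL) additionally incubated with 40 μM for 2 h on ice. Degradation read by EB-stained polyacrylamide gel electrophoresis.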

Another experiment relates to cellular TrxR in CRKP. Nature of the experiment: Cellular TrxR activity assay. It is filed as cell-based, Klebsiella pneumonia. The conditions noted are these: read-out: IC50, cellular TrxR; CRKP treated 4 h, TrxR assay kit. In a few lines:
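Overnight CRKP culture diluted and regrown to mid-log phase (OD600 0.6). Suspensions exposed to test compound at 0, 2.5, 5, 10 or 20 μM for 4 h. Cellular TrxR activity measured with a commercial TrxR activity kit.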

The subject of experiment [4] is CRKP. Put plainly: Time-killing assay. The format is cell-based, Klebsiella pneumonia. The conditions noted are these: 0-80 μM. In a few lines: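 Overnight CRKP culture diluted 2000-fold and grown to OD600 0.4–0.6, then diluted to OD600 0.1 and plated in 96-well format. Test compound added at 0, 10, 20, 40 or 80 μM. Growth read hourly by microplate reader for 12 h.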

The next experiment has as its system recombinant CRKP GR. Put plainly: Inhibition of recombinant CRKP GR. It is filed as biochemical, Klebsiella pneumonia. An outline of the steps:
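Purified CRKP GR (final 2 nM) in 50 mM Tris-HCl pH 7.5 with 2 mM EDTA was preincubated with test compound at 37 °C for 30 min. GSSG and NADPH were then added, with A340 read at 10 s and after 5 min at 37 °C. Ki came from varying GSSG 0–5 mM and compound 0–20 μM under a competitive model. Reversibility: 30 min RT exposure, then NAP-5 desalting (1 mM GSSG, 300 μM NADPH) or 4 °C, 4 h dialysis (15,000 Da cutoff).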

In experiment [5] the test system is CRKP. Nature of the experiment: Intracellular superoxide radical detection. It is filed as cell-based, Klebsiella pneumonia. The conditions noted are these: 4 h. In a few lines: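 Mid-log CRKP (OD600 0.6) loaded with DHE for 20 min at 37 °C with shaking, treated with test compound at 0, 10, 20 or 40 μM for 4 h, and washed three times in ice-cold PBS. Flow cytometry collected 100,000 cells. For HPLC, cells at OD600 0.3 took up 20 μM DHE for 20 min, were exposed to 0 or 80 μM for 4 h and washed, with synthesized 2-OH E+ as reference.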

A further experiment relates to recombinant CRKP TrxR. Put plainly: Inhibition of recombinant CRKP TrxR. It is filed as biochemical, Klebsiella pneumonia. The conditions noted are these: read-out: IC50, recombinant CRKP TrxR; DTNB reduction assay. In a few lines:
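TrxR activity read by DTNB reduction assay (NADPH plus DTNB, A412 change over 5 min at 37 °C). Ki came from varying DTNB 0–2 mM and test compound 0–40 μM, fitted to a competitive inhibition model. Reversibility: NADPH-prereduced enzyme (100 μM, 10 min) was treated with 30 μM compound for 30 min, then NAP-5 desalted. Alternatively, after 30 min RT exposure, enzyme was dialysed 4 h at 4 °C (15,000 Da cutoff).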

In experiment [6] the test system is CRKP. Nature of the experiment: Cell membrane integrity. It is filed as cell-based, Klebsiella pneumonia. The conditions noted are these: 0-40 μM, 4 h, vs control. An outline of the steps: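 Membrane integrity read from PI uptake: CRKP exposed to test compound at 0, 10, 20 or 40 μM, then analysed by single-parameter flow cytometry collecting 100,000 cells per sample.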

In another experiment the test system is cellular GR in CRKP. Nature of the experiment: Cellular GR activity assay. The format is cell-based, Klebsiella pneumonia. The conditions noted are these: CRKP treated 4 h, GR assay kit. In a few lines: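 CRKP overnight culture diluted and regrown to mid-log phase (OD600 0.6), then treated with test compound. Cellular glutathione reductase activity measured with a commercial GR activity kit.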

`C[C@@H](O)[C@H]1C(=O)N2C(C(=O)O)=C(SCCN=CN)C[C@H]12` [Imipenem]: the MIC – broadly, the lowest concentration found to suppress growth – in the experiment on CRPA (Clinical) was found to be 100 µM (≈ 29.9 µg/mL); with CRKP (Clinical), 100 µM (≈ 29.9 µg/mL); in the experiment with CRKP [1], 200 µM (≈ 59.9 µg/mL); in the experiment on CRPA, 200 µM (≈ 59.9 µg/mL); in the experiment with CRAB (Clinical), 200 µM (≈ 59.9 µg/mL); in the experiment with CREC (Clinical) it was 100 µM (≈ 29.9 µg/mL). The minimal inhibitory concentration (MIC) in the experiment with CREC worked out at 50 µM (≈ 15 µg/mL).
`CC(C)CCCCC(=O)N[C@@H](CCN)C(=O)N[C@H](C(=O)N[C@@H](CCN)C(=O)N[C@H]1CCNC(=O)[C@H]([C@@H](C)O)NC(=O)[C@H](CCN)NC(=O)[C@H](CCN)NC(=O)[C@H](CC(C)C)NC(=O)[C@@H](CC(C)C)NC(=O)[C@H](CCN)NC1=O)[C@@H](C)O` [Colistin B] ({Heptanoyl(6-Me)}-[Dab]T[Dab][Dab][Dab][dL]L[Dab][Dab]T; lactam 4-C): the minimum inhibitory concentration (MIC) in the experiment with CRPA (Clinical) was determined as 3 µM (≈ 3.47 µg/mL); with CRKP (Clinical), 100 µM (≈ 116 µg/mL); in the experiment on CRKP [1], 50 µM (≈ 57.8 µg/mL); in the experiment with CRPA it was 3 µM (≈ 3.47 µg/mL); in the experiment on CRAB (Clinical), 3 µM (≈ 3.47 µg/mL); in the experiment with CREC (Clinical), 1 µM (≈ 1.16 µg/mL). For the same compound, the MIC in the experiment on CREC is 1 µM (≈ 1.16 µg/mL). Also, in the experiment on CRKP [2], the “mice surviving more than 24 h” value was “no mice”.
Turning to `C[C@@H](O)[C@H]1C(=O)N2C(C(=O)O)=C(S[C@@H]3CN[C@H](C(=O)N(C)C)C3)[C@H](C)[C@H]12` [Meropenem], in the experiment with CRKP [3] (CRKP), the MIC of antibiotic was determined as 40 µM and the “FIC index (Auranofin)” value is 0.625. In the experiment with CRKP [3], the “FIC index (Au10)” value turned out to be 0.35 and the “FIC index (Au17)” value is 0.45.
Take `CO/N=C(\C(=O)N[C@@H]1C(=O)N2C(C(=O)[O-])=C(C[N+]3(C)CCCC3)CS[C@H]12)c1csc(N)n1` [Cefepime]: the “MIC of antibiotic in the presence of Au10” value with CRKP [3] (Au10 2 μM, CRKP) amounted to 5 µM. In the experiment with CRKP [3] (CRKP), the MIC of antibiotic was 20 µM and the “FIC index (Auranofin)” value is 0.525. In the experiment with CRKP [3], the “FIC index (Au10)” value was 0.45 and the “FIC index (Au17)” value was 0.70.
As for `COc1ccc2ccc([O-])c(C=NC3CCCCC3N=Cc3cc(F)ccc3[O-])c2c1.F[P-](F)(F)(F)(F)F.[Au+3]` [Au4, [1-((E)-(((1S,2R)-2-(((E)-5-fluoro-2-hydroxybenzylidene)amino)cyclohexyl)imino)methyl)-7-methoxynaphthalen-2-ol] Au(III) hexafluorophosphate], in the experiment with CRPA (Clinical), the “MIC, CRPA (Clinical)” value is >20 µM. Also, the “MIC, CRKP (Clinical)” value against CRKP (Clinical) came out at 10 µM. Further, the “MIC, CRKP” value in the experiment with CRKP [1] is 10 µM. In addition, the “MIC, CRPA” value in the experiment with CRPA was >20 µM. In the experiment on CRAB (Clinical), the “MIC, CRAB (Clinical)” value was >20 µM. In the experiment with CREC (Clinical), the “MIC, CREC (Clinical)” value was 20 µM. Moreover, in the experiment on VISA, the “MIC, VISA” value was >20 µM. Further, in the experiment with CREC, the “MIC, CREC” value came to 20 µM.
For the compound `CC(=O)OC[C@H]1O[C@@H]([S-])[C@H](OC(C)=O)[C@@H](OC(C)=O)[C@@H]1OC(C)=O.CCP(CC)CC.[Au+]` [Auranofin], the “MIC, CRPA (Clinical)” value with CRPA (Clinical) was >20 µM. Also, the “DNA degradation (gel electrophoresis)” value in the experiment on DNA from CRKP is listed as “did not demonstrate DNA degradation effect”. The results for the IC50 in the experiment on cellular TrxR in CRKP and in the experiment on recombinant CRKP TrxR were 11.6 µM and 27.2 µM, respectively. In addition, the “interaction with cefepime or meropenem” value with CRKP [3] (checkerboard, CRKP) is on record as “did not exhibit any synergistic interaction”. Also, the “MIC, CRKP (Clinical)” value in the experiment on CRKP (Clinical) was >20 µM. For the same compound, the “bacterial growth over 12 h” value with CRKP [4] is given as “only a marginal inhibitory effect”. Besides, in the experiment with recombinant CRKP GR, the “inhibition of recombinant GR at 40 μM” value is on record as “did not exhibit inhibitory effects”. Also, the “2-OH E+ formation (HPLC)” value in the experiment on CRKP [5] (80 μM) is given as “no detectable 2-OH E^+”. For the same compound, the “intracellular ROS (superoxide, DHE probe)” value in the experiment on CRKP [5] (10, 20, 40 μM, vs control) was “did not induce ROS generation”. Also, in the experiment with CRKP [1], the “MIC, CRKP” value is >20 µM. Moreover, the “MIC, CRPA” value with CRPA is >20 µM. Moreover, in the experiment on CRKP [6], the “PI red fluorescence intensity (membrane integrity)” value is “did not show a significant difference”. In the experiment with CRAB (Clinical), the “MIC, CRAB (Clinical)” value was 20 µM. Further, the “MIC, CREC (Clinical)” value against CREC (Clinical) is >20 µM. For the same compound, the “IC50, cellular GR” value in the experiment on cellular GR in CRKP was “did not show any inhibitory effects”. Moreover, the “MIC, VISA” value against VISA was determined as 0.5 µM. For the same compound, the “MIC, CREC” value with CREC is >20 µM.
